Among the data in ChEMBL document CHEMBL4251626, “4β-amidotriazole linked podophyllotoxin congeners: DNA topoisomerase-IIα inhibition and potential anticancer agents for prostate cancer” (Eur J Med Chem, 2018) are IC50 values, retold here.

For test [1], the system named is HT-29. Put plainly: Antiproliferative activity against human HT-29 cells after 48 hrs by MTT assay. The class given is functional, cell-based. Particulars: HT-29, 48 h. The method in brief:
(§1)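 Cells in DMEM/10% FBS pre-incubated 24 h at 37 °C, then compound-treated 48 h (10 mM DMSO stock diluted in medium). MTT (10 µL of 5 mg/mL) added for 4 h; formazan dissolved in DMSO, absorbance read at 570 nm. IC50 = 50% inhibitory concentration, mean of three individual experiments.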
For orientation: Tetrazolium dyes change colour on reduction, which living cells bring about.

The subject of test [2] is MCF7. Put plainly: Antiproliferative activity against human MCF7 cells after 48 hrs by MTT assay. The test is classed as functional, cell-based. Conditions: MCF7, 48 h. The method in brief:
as §1

The subject of test [3] is DU-145. Put plainly: Antiproliferative activity against human DU145 cells after 48 hrs by MTT assay. Particulars: DU-145, 48 h. The test is classed as functional, cell-based. The essentials:
as §1

Test [4] relates to HepG2. Put plainly: Antiproliferative activity against human HepG2 cells after 48 hrs by MTT assay. The test is classed as functional, cell-based. Conditions: HepG2, 48 h. The method in brief:
as §1

Test [5] relates to NIH3T3. Put plainly: Antiproliferative activity against mouse NIH/3T3 cells after 48 hrs by MTT assay. The class given is cell-based. Particulars: NIH3T3, 48 h. The essentials:
as §1

Test [6] has as its system HeLa. As to the kind of experiment: Antiproliferative activity against human HeLa cells after 48 hrs by MTT assay. The class given is functional, cell-based. The method in brief: as §1
In test [7] the test system is A549. As to the kind of experiment: Antiproliferative activity against human A549 cells after 48 hrs by MTT assay. The test is classed as functional, cell-based. Particulars: A549, 48 h. The essentials: as §1

In general, pIC50 refers to the negative decadic logarithm of the IC50, by convention in mol/L. Low values mean a large IC50, high ones a small IC50.

pIC50: −log10 of the molar value.

As for `COc1cc([C@@H]2c3cc4c(cc3C(NC(=O)c3cn(Cc5ccc(Cl)cc5)nn3)[C@H]3COC(=O)[C@H]23)OCO4)cc(OC)c1OC` (single isomer, unassigned), the pIC50 in test [1] was 4.63; in test [2], 5.28; in test [3], 5.63; in test [4], 5.45; in test [5], 4.09; in test [6] it was 5.45. The compound also gave a pIC50 in test [7] of 5.09.
`COc1ccc(Cn2cc(C(=O)NC3c4cc5c(cc4[C@@H](c4cc(OC)c(OC)c(OC)c4)[C@H]4C(=O)OC[C@H]34)OCO5)nn2)cc1` (single isomer, unassigned): the pIC50 is 4.76 in test [1]; 5.48 in test [2]; 5.75 in test [3]; 5.71 in test [4]; 4.17 in test [5]; 5.46 in test [6]. For the same compound, the pIC50 in test [7] was 5.24.
`COc1cc([C@@H]2c3cc4c(cc3C(NC(=O)c3cn(-c5ccccc5)nn3)[C@H]3COC(=O)[C@H]23)OCO4)cc(OC)c1OC` (single isomer, unassigned): the pIC50 in test [1] is 5.27; in test [2] it was 5.84; in test [3], 5.88; in test [4], 5.71; in test [5] it was 4.27; in test [6], 5.61. Moreover, the pIC50 in test [7] is 5.74.
With `COc1cc([C@@H]2c3cc4c(cc3C(NC(=O)c3cn(Cc5ccccc5)nn3)[C@H]3COC(=O)[C@H]23)OCO4)cc(OC)c1OC` (single isomer, unassigned), the pIC50 was 4.72 in test [1]; 4.86 in test [2]; 4.77 in test [3]; 4.88 in test [4]; 4.17 in test [5]; 4.73 in test [6]. In test [7], this compound showed a pIC50 of 4.88.
As to `COc1cc([C@@H]2c3cc4c(cc3C(NC(=O)c3cn(Cc5cccc(Oc6ccccc6)c5)nn3)[C@H]3COC(=O)[C@H]23)OCO4)cc(OC)c1OC` (single isomer, unassigned), the pIC50 was 4.39 in test [1]; 5.36 in test [2]; 5.25 in test [3]; 5.18 in test [4]; 4.05 in test [5]; 4.64 in test [6]. In addition, in test [7], the pIC50 is 5.06.
As to `COc1cc(OC)cc(-n2cc(C(=O)NC3c4cc5c(cc4[C@@H](c4cc(OC)c(OC)c(OC)c4)[C@H]4C(=O)OC[C@H]34)OCO5)nn2)c1` (single isomer, unassigned), the pIC50 in test [1] is 4.71; in test [2], 5.06; in test [3], 4.93; in test [4], 4.86; in test [5] it was 4.11; in test [6] it was 4.77. This compound also had a pIC50 in test [7] of 4.75.
For the compound `COc1cc(Cn2cc(C(=O)NC3c4cc5c(cc4[C@@H](c4cc(OC)c(OC)c(OC)c4)[C@H]4C(=O)OC[C@H]34)OCO5)nn2)cc(OC)c1OC` (single isomer, unassigned), the pIC50 in test [1] was 5.07; in test [2], 5.13; in test [3] it was 5.07; in test [4] it was 6.02; in test [5], 4.21; in test [6] it was 4.99. In test [7], this compound had a pIC50 of 4.83.
For the compound `COc1cccc(Cn2cc(C(=O)NC3c4cc5c(cc4[C@@H](c4cc(OC)c(OC)c(OC)c4)[C@H]4C(=O)OC[C@H]34)OCO5)nn2)c1` (single isomer, unassigned), the pIC50 was 4.50 in test [1]; 5.11 in test [2]; 4.91 in test [3]; 5.01 in test [4]; 4.13 in test [5]; 4.65 in test [6]. For the same compound, the pIC50 in test [7] is 4.67.
For `COc1cc([C@@H]2c3cc4c(cc3C(NC(=O)c3cn(Cc5ccc(F)cc5)nn3)[C@H]3COC(=O)[C@H]23)OCO4)cc(OC)c1OC` (single isomer, unassigned), the pIC50 in test [1] is 4.11; in test [2], 4.72; in test [3], 4.64; in test [4], 4.47; in test [5], 4.04; in test [6], 4.54. The pIC50 in test [7] was 4.12.
With `COc1cc([C@@H]2c3cc4c(cc3C(NC(=O)c3cn(-c5ccc(F)cc5)nn3)[C@H]3COC(=O)[C@H]23)OCO4)cc(OC)c1OC` (single isomer, unassigned), the pIC50 in test [1] is 4.86; in test [2], 5.17; in test [3] it was 5.02; in test [4] it was 4.96; in test [5] it was 4.01; in test [6], 4.10. The compound also gave a pIC50 in test [7] of 4.85.
As to `COc1cc([C@@H]2c3cc4c(cc3C(NC(=O)c3cn(Cc5ccc6c(c5)OCO6)nn3)[C@H]3COC(=O)[C@H]23)OCO4)cc(OC)c1OC` (single isomer, unassigned), the pIC50 in test [1] is 4.44; in test [2], 4.46; in test [3], 4.56; in test [4] it was 4.58; in test [5] it was 4.16; in test [6], 4.48. Besides, the negative logarithm of the IC50 (pIC50) in test [7] was 4.46.
In the case of `COc1cc(Cn2cc(C(=O)NC3c4cc5c(cc4[C@@H](c4cc(OC)c(OC)c(OC)c4)[C@H]4C(=O)OC[C@H]34)OCO5)nn2)cc(OC)c1` (single isomer, unassigned), the pIC50 in test [1] is 4.56; in test [2] it was 4.86; in test [3], 4.83; in test [4] it was 4.85; in test [5], 4.09; in test [6], 4.59. The pIC50 in test [7] was 4.49.
As to `COc1ccc(Cn2cc(C(=O)NC3c4cc5c(cc4[C@@H](c4cc(OC)c(OC)c(OC)c4)[C@H]4C(=O)OC[C@H]34)OCO5)nn2)cc1OC` (single isomer, unassigned), the negative-log IC50 (pIC50) in test [1] is 4.87; in test [2], 4.91; in test [3], 4.87; in test [4], 4.90; in test [5], 4.08; in test [6], 4.91. This compound also gave a pIC50 in test [7] of 4.71.
For `COc1cc([C@@H]2c3cc4c(cc3C(NC(=O)c3cn(-c5ccc6c(c5)OCO6)nn3)[C@H]3COC(=O)[C@H]23)OCO4)cc(OC)c1OC` (single isomer, unassigned), the pIC50 in test [1] was 4.75; in test [2], 5.12; in test [3], 5.05; in test [4], 5.00; in test [5], 4.17; in test [6], 4.32. Moreover, in test [7], the pIC50 is 6.01.
Take `COc1cc([C@@H]2c3cc4c(cc3C(NC(=O)c3cn(-c5cc(OC)c(OC)c(OC)c5)nn3)[C@H]3COC(=O)[C@H]23)OCO4)cc(OC)c1OC` (single isomer, unassigned): the negative logarithm of the IC50 (pIC50) was 5.07 in test [1]; 5.13 in test [2]; 5.07 in test [3]; 6.02 in test [4]; 4.10 in test [5]; 4.99 in test [6]. Moreover, the pIC50 in test [7] is 4.83.
On to `COc1cc([C@@H]2c3cc4c(cc3C(NC(=O)c3cn(Cc5ccc(C(F)(F)F)cc5)nn3)[C@H]3COC(=O)[C@H]23)OCO4)cc(OC)c1OC` (single isomer, unassigned), for which the pIC50 is 4.18 in test [1]; 4.66 in test [2]; 4.48 in test [3]; 4.69 in test [4]; 4.12 in test [5]; 4.57 in test [6]. Besides, the pIC50 in test [7] is 4.56.
In the case of `COc1ccc(-n2cc(C(=O)NC3c4cc5c(cc4[C@@H](c4cc(OC)c(OC)c(OC)c4)[C@H]4C(=O)OC[C@H]34)OCO5)nn2)cc1OC` (single isomer, unassigned), the pIC50 in test [1] was 4.82; in test [2], 5.09; in test [3] it was 4.84; in test [4], 4.93; in test [5], 4.18; in test [6], 4.73. Moreover, the negative-log IC50 (pIC50) in test [7] was 4.92.
For `COc1cc([C@@H]2c3cc4c(cc3[C@H](O)[C@H]3COC(=O)[C@H]23)OCO4)cc(OC)c1OC` [PODOFILOX], the pIC50 in test [1] was 5.32; in test [2] it was 5.51; in test [3], 5.38; in test [4], 5.18; in test [6], 5.46; in test [7] it was 5.34.
